The text below walks through data of ChEMBL document CHEMBL4371074, “Discovery of Selective Matriptase and Hepsin Serine Protease Inhibitors: Useful Chemical Tools for Cancer Cell Biology” (J Med Chem, 2019).

Activity calls are given as the source filed them. The calls are words filed in the database; no cut-off is given here.

Assay [1] is filed under the species Homo sapiens. Briefly: Selectivity ratio of Ki(app) for recombinant human N-terminal His6-tagged matriptase catalytic domain expressed in Escherichia coli to Ki(app) for recombinant human C-terminal His10-tagged hepsin catalytic domain.
For assay [2], the target named is T1, Suppressor of tumorigenicity 14 protein (Homo sapiens, UniProt Q9Y5Y6).
T1 sequence (Q9Y5Y6 whole entry): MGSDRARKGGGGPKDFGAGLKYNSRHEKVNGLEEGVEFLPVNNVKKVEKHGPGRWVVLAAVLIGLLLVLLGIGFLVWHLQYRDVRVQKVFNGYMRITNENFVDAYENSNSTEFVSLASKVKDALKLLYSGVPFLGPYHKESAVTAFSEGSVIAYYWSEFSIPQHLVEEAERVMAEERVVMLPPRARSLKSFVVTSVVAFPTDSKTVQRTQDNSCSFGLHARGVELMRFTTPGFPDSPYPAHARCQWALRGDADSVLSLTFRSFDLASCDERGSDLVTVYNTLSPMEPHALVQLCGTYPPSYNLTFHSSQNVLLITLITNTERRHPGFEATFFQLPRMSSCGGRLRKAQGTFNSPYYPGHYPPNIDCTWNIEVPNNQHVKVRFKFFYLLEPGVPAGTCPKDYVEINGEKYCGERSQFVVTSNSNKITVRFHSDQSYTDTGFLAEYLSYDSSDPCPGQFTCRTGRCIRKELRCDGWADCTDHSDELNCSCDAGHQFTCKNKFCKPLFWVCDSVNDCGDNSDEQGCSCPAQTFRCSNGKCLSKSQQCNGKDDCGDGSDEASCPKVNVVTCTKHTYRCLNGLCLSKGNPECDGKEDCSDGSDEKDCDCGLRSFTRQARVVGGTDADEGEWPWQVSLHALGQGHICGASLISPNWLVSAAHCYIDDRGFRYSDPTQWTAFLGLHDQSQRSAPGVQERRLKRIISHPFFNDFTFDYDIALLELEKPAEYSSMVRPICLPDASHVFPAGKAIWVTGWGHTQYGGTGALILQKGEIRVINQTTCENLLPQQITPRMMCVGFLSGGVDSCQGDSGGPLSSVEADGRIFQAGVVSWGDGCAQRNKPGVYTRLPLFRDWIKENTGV
As to the kind of experiment: Inhibition of recombinant human N-terminal His6-tagged matriptase catalytic domain expressed in Escherichia coli preincubated for 30 mins followed by Boc-QAR-AMC substrate addition and measured for 1 hr by fluorescence assay. The following applies: read-out: Ki(app). The gist of the method:
(§1)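 HGFA was at 7.5 nM with Boc-QLR-AMC (Km 37 µM). Matriptase was at 0.2 nM and hepsin at 0.3 nM, both with Boc-QAR-AMC (Km 93 and 156 µM). Hepsin was pre-activated for 24 h at 37°C. Eleven inhibitor concentrations (0-20 µM, 2% DMSO) were given 30 min RT before substrate at Km. Fluorescence was read at ex 380/em 460 nm. IC50 came from a four-parameter fit, mean of three experiments.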

In assay [3] the target is T2, Serine protease hepsin (Homo sapiens, UniProt P05981). As to the kind of experiment: Inhibition of recombinant human C-terminal His10-tagged hepsin catalytic domain preincubated for 30 mins followed by Boc-QAR-AMC substrate addition and measured for 1 hr by fluorescence assay. The following applies: read-out: Ki(app). An outline of the steps:
as §1

For assay [4], the target named is T3, Hepatocyte growth factor activator serine protease (Homo sapiens, UniProt Q04756).
T3 sequence (Q04756 whole entry): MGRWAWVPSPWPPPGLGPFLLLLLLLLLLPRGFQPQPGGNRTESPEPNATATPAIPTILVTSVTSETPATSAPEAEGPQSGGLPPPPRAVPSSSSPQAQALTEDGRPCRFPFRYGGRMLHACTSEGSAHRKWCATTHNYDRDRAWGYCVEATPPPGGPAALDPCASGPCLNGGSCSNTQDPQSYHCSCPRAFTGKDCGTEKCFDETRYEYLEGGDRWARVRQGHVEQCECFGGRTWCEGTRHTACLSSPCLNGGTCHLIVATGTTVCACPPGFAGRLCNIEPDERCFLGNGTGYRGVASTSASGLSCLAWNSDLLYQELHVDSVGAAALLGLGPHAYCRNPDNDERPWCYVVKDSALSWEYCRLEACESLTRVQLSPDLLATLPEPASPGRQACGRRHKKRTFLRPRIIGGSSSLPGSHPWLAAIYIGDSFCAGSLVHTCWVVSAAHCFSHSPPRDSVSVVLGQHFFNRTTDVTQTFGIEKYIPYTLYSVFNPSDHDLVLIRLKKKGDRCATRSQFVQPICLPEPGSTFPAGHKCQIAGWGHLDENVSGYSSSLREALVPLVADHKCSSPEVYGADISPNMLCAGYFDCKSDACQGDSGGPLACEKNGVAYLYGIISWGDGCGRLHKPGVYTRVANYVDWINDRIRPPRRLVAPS
As to the kind of experiment: Inhibition of HGFA catalytic domain (unknown origin) preincubated for 30 mins followed by Boc-QLR-AMC substrate addition and measured for 1 hr by fluorescence assay. The following applies: read-out: Ki(app).

The species named for assay [5] is Homo sapiens. As to the kind of experiment: Selectivity ratio of Ki(app) for recombinant human C-terminal His10-tagged hepsin catalytic domain to Ki(app) for recombinant human N-terminal His6-tagged matriptase catalytic domain expressed in Escherichia coli.
Assay [6] addresses T2, Serine protease hepsin. As to the kind of experiment: Inhibition of hepsin (unknown origin) expressed in MCF10A cells assessed as reduction in desmosomal cadherin desmoglein 2 loss at 1 uM after 45 mins by Hoechst 33258 staining based immunofluorescence microscopic method. In kind it is cell-based. The gist of the method:
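MCF10A-Indu20-hepsin cells were grown as 2D monolayers on coverslips, with or without doxycycline induction, and pretreated with inhibitor at 1 µM. They were fixed and permeabilized in ice-cold methanol for 5 min and blocked in 0.1% BSA/PBS for 30 min. Staining used anti-desmoglein 2 and anti-hepsin, then Alexa secondaries for 45 min RT, with Hoechst nuclei. Confocal images were scored; cells with pericellular desmoglein 2 on at least two sides counted positive.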

Assay [7] deals with T2, Serine protease hepsin. Briefly: Inhibition of hepsin (unknown origin) expressed in MCF10A cells preincubated for 30 mins followed by Boc-QRR-AMC substrate addition and measured for 1 hr by fluorescence assay.

On to `CC(=O)N[C@@H](CCCCN)C(=O)N[C@@H](CCC(N)=O)C(=O)N[C@@H](CC(C)C)C(=O)N[C@@H](CCCNC(=N)N)C(=O)c1nc2ccccc2s1`, for which the Ratio Ki(app) in the assay filed under Homo sapiens [1] was 6.1.

Consider `CC[C@H](C)[C@H](NC(=O)OCC1c2ccccc2-c2ccccc21)C(=O)N[C@@H](CCCNC(=N)N)C(=O)c1nc2ccccc2s1`, for which the Ki came out at 486 nM in assay [2], 228 nM at Serine protease hepsin [3] and 4300 nM in assay [4]. Moreover, the Ratio Ki(app) in the assay filed under Homo sapiens [1] is 2.1.

In the case of `CC(C)[C@H](NC(=O)OCC1c2ccccc2-c2ccccc21)C(=O)N[C@@H](CCCNC(=N)N)C(=O)c1nc2ccccc2s1`, the figures for the Ki (in assay [2]; at Serine protease hepsin [3]; in assay [4]) were 18 nM, 125 nM and 4630 nM, respectively. Besides, the Ratio Ki(app) in the assay listed under Homo sapiens [5] turned out to be 6.9.

As to `N=C(N)NCCC[C@H](NC(=O)[C@H](Cc1ccc(O)cc1)NC(=O)OCC1c2ccccc2-c2ccccc21)C(=O)c1nc2ccccc2s1`, the Ki was 25 nM in assay [2], 256 nM on Serine protease hepsin [3] and 2960 nM in assay [4]. Besides, the Ratio Ki(app) in the assay filed under Homo sapiens [5] amounted to 10.

Turning to `CSCC[C@H](NC(=O)OCC1c2ccccc2-c2ccccc21)C(=O)N[C@@H](CCCNC(=N)N)C(=O)c1nc2ccccc2s1`, the Ki was found to be 5.4 nM in assay [2] and 227 nM at Serine protease hepsin [3].

On to `CC(C)C[C@H](NC(=O)OCC1c2ccccc2-c2ccccc21)C(=O)N[C@@H](CCCNC(=N)N)C(=O)c1nc2ccccc2s1`, for which the Ki in assay [2] was 253 nM; on Serine protease hepsin [3], 67 nM; in assay [4] it was 468 nM. Besides, the Ratio Ki(app) in the assay listed under Homo sapiens [1] was 3.8.

In the case of `N=C(N)NCCC[C@H](NC(=O)[C@H](Cc1ccccc1)NC(=O)OCC1c2ccccc2-c2ccccc21)C(=O)c1nc2ccccc2s1`, the Ki in assay [2] amounted to 188 nM; on Serine protease hepsin [3], 764 nM. Further, the Ratio Ki(app) in the assay filed under Homo sapiens [5] was 4.

Turning to `N=C(N)NCCC[C@H](NC(=O)[C@H](Cc1cnc[nH]1)NC(=O)OCC1c2ccccc2-c2ccccc21)C(=O)c1nc2ccccc2s1`, the Ki was found to be 11 nM in assay [2], 226 nM at Serine protease hepsin [3] and 6120 nM in assay [4]. In addition, the Ratio Ki(app) in the assay listed under Homo sapiens [5] was 21.

Usually IC50 stands for the concentration needed to halve the response being measured. `N=C(N)NCCC[C@H](NC(=O)[C@H](CC(N)=O)NC(=O)OCC1c2ccccc2-c2ccccc21)C(=O)c1nc2ccccc2s1`: the Ki in assay [4] came out at 4770 nM. In addition, the Ratio Ki(app) in the assay listed under Homo sapiens [1] was determined as 62. In addition, at Serine protease hepsin [6], the inhibition entry was “Active”. Besides, half-maximal inhibition against Serine protease hepsin [7] (IC50) required 92 nM.

With `N=C(N)NCCC[C@H](NC(=O)CNC(=O)OCC1c2ccccc2-c2ccccc21)C(=O)c1nc2ccccc2s1`, the Ki in assay [4] amounted to 9370 nM. For the same molecule, the Ratio Ki(app) in the assay listed under Homo sapiens [5] was found to be 6390. Further, the inhibition result at Serine protease hepsin [6] is “inactive”. This molecule had an IC50 against Serine protease hepsin [7] of more than 10000 nM.

On to `N=C(N)NCCC[C@H](NC(=O)[C@H](CCCCN)NC(=O)OCC1c2ccccc2-c2ccccc21)C(=O)c1nc2ccccc2s1`, for which the Ki in assay [2] is 0.22 nM; on Serine protease hepsin [3] it was 104 nM; in assay [4], more than 10000 nM. In addition, in the assay listed under Homo sapiens [5], the Ratio Ki(app) came to 473.

Regarding `N=C(N)NCCC[C@H](NC(=O)[C@@H]1CCCN1C(=O)OCC1c2ccccc2-c2ccccc21)C(=O)c1nc2ccccc2s1`, the Ki is 0.5 nM in assay [2], 391 nM at Serine protease hepsin [3] and more than 10000 nM in assay [4]. Also, the Ratio Ki(app) in the assay listed under Homo sapiens [5] stood at 782.

Consider `N=C(N)NCCC[C@H](NC(=O)[C@H](Cc1c[nH]c2ccccc12)NC(=O)OCC1c2ccccc2-c2ccccc21)C(=O)c1nc2ccccc2s1`, for which the Ki in assay [2] came to 294 nM; at Serine protease hepsin [3] it was 302 nM; in assay [4], 3200 nM. The Ratio Ki(app) in the assay filed under Homo sapiens [5] and in the assay listed under Homo sapiens [1] was 1 in each case.

With `C[C@H](NC(=O)OCC1c2ccccc2-c2ccccc21)C(=O)N[C@@H](CCCNC(=N)N)C(=O)c1nc2ccccc2s1`, the Ki was found to be 0.36 nM in assay [2], 240 nM on Serine protease hepsin [3] and 7980 nM in assay [4]. In the assay listed under Homo sapiens [5], the Ratio Ki(app) is 667.

As to `N=C(N)NCCC[C@H](NC(=O)[C@H](CCC(N)=O)NC(=O)OCC1c2ccccc2-c2ccccc21)C(=O)c1nc2ccccc2s1`, the Ki in assay [2] was found to be 0.65 nM; at Serine protease hepsin [3], 116 nM; in assay [4], 6830 nM. Also, the Ratio Ki(app) in the assay filed under Homo sapiens [5] worked out at 179.

`N=C(N)NCCC[C@H](NC(=O)[C@H](CC(=O)O)NC(=O)OCC1c2ccccc2-c2ccccc21)C(=O)c1nc2ccccc2s1`: the values for the Ki (in assay [2]; on Serine protease hepsin [3]; in assay [4]) were 294 nM, 98 nM and more than 10000 nM, respectively. In addition, in the assay filed under Homo sapiens [1], the Ratio Ki(app) came to 3.

Turning to `CC(=O)N[C@@H](CO)C(=O)N[C@@H](CCCCN)C(=O)N[C@@H](CC(C)C)C(=O)N[C@@H](CCCNC(=N)N)C(=O)c1nc2ccccc2s1`, in assay [2], the Ki was 3.1 nM. In addition, the Ratio Ki(app) in the assay filed under Homo sapiens [1] turned out to be 19.

`N=C(N)NCCC[C@H](NC(=O)OCC1c2ccccc2-c2ccccc21)C(=O)N[C@@H](CCCNC(=N)N)C(=O)c1nc2ccccc2s1`: the Ki in assay [2] came to 3.9 nM; on Serine protease hepsin [3] it was 102 nM; in assay [4], 8630 nM. For the same molecule, the Ratio Ki(app) in the assay filed under Homo sapiens [5] was 26.

On to `C[C@@H](O)[C@H](NC(=O)OCC1c2ccccc2-c2ccccc21)C(=O)N[C@@H](CCCNC(=N)N)C(=O)c1nc2ccccc2s1`, for which the Ki is 271 nM in assay [2], 180 nM on Serine protease hepsin [3] and more than 10000 nM in assay [4]. The Ratio Ki(app) in the assay filed under Homo sapiens [1] came out at 1.5.

With `N=C(N)NCCC[C@H](NC(=O)[C@H](CO)NC(=O)OCC1c2ccccc2-c2ccccc21)C(=O)c1nc2ccccc2s1`, the Ki in assay [2] was 4.9 nM; on Serine protease hepsin [3] it was 555 nM; in assay [4], more than 10000 nM. Also, the Ratio Ki(app) in the assay filed under Homo sapiens [5] was 113.

As to `N=C(N)NCCC[C@H](NC(=O)[C@H](CCC(=O)O)NC(=O)OCC1c2ccccc2-c2ccccc21)C(=O)c1nc2ccccc2s1`, the Ki in assay [2] is 7.2 nM; at Serine protease hepsin [3], 372 nM; in assay [4] it was more than 10000 nM. Besides, the Ratio Ki(app) in the assay filed under Homo sapiens [5] was 52.
